Source: article PMC9350903 (ACS chemical neuroscience, 2021)
Several values for one entry are separate records, joined by “and”; a condition that tells them apart may be missing. Equal values may be shown once.

How the values were obtained:
[1] = target: T1, CSF-1R (Rattus norvegicus, UniProt Q00495); assay: [^3H]CPPC autoradiography in intrastriatal LPS rat brain tissues; format: binding; conditions: for inhibition of [^3H]CPPC binding: 10 μM competitor
T1 sequence (Q00495 20-978): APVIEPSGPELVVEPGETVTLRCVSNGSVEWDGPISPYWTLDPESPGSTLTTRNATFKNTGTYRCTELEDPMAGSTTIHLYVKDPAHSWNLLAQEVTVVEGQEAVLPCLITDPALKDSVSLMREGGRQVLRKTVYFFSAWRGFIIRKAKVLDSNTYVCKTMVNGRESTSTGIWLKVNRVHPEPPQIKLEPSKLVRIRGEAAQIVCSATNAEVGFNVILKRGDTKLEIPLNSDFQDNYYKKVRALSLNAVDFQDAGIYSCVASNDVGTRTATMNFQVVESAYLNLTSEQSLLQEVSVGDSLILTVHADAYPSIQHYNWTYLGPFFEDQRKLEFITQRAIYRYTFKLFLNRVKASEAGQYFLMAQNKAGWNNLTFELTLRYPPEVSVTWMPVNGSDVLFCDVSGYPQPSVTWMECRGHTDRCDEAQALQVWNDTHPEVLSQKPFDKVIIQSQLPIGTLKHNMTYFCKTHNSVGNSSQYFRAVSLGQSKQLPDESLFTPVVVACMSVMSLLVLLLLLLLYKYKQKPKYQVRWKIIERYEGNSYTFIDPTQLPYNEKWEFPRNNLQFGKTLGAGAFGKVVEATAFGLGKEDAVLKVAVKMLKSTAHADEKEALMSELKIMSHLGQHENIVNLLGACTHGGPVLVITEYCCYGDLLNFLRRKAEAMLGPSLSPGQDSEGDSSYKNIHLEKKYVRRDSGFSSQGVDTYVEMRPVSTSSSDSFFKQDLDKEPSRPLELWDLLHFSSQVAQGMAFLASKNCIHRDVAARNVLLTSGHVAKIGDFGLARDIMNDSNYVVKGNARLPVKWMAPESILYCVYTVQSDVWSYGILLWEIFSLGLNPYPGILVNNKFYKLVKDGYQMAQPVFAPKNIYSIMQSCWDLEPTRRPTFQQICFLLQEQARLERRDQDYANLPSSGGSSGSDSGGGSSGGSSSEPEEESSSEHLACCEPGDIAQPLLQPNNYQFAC

[2] = target: T2, CSF-1R (Mus musculus, UniProt P09581); assay: [^3H]CPPC autoradiography in GBM mouse model brain tissue; format: binding; conditions: mouse GBM brain sections; 18 nM [^3H]CPPC; defined using unlabeled 10 μM CPPC
T2 sequence (P09581 20-977): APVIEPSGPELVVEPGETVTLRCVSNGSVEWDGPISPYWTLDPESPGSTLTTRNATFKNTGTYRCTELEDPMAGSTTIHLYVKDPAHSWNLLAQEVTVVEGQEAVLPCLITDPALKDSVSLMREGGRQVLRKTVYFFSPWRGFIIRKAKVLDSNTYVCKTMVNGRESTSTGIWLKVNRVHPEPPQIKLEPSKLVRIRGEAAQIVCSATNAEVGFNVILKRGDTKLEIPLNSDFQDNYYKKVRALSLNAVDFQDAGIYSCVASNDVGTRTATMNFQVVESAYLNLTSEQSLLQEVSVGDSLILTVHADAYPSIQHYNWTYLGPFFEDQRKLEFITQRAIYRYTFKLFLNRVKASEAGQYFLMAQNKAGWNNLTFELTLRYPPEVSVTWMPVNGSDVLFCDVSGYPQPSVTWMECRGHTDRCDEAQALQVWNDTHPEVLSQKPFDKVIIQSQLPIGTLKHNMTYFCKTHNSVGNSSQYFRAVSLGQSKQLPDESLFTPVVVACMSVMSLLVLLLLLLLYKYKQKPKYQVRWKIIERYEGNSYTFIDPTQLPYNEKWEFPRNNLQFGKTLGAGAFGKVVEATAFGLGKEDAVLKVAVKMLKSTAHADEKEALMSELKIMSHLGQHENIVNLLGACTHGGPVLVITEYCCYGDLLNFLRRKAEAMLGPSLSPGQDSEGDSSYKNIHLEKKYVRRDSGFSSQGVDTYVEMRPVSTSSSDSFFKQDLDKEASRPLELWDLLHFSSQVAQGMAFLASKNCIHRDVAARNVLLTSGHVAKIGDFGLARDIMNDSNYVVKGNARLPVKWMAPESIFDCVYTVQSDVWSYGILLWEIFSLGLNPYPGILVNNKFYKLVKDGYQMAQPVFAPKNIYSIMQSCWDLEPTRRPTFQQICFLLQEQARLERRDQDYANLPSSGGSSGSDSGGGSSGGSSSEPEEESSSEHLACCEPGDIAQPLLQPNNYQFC
Summary of the method: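 Male-unspecified mice received a unilateral intrastriatal injection of 2.5e6 […] cells. Tumour-bearing mice were selected by MRI on day 10 and killed 9 days later. Brains were fresh-frozen and cut at 10 μm. Sections were incubated with tritiated test compound in 100% FBS for 2 h at room temperature. Non-specific binding used 10 μM unlabeled compound. Sections were washed in 0.5% BSA at 4 °C, then water at 4 °C, exposed to a phosphor screen for 5 days and analysed by ROI.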

[3] = target: T2, CSF-1R; assay: [^3H]CPPC autoradiography in i.p. LPS mouse spleen tissues; format: binding
[4] = system: CSF-1R; assay: No-Wash Assay with [^3H]CPPC in LPS-treated spleen and LPS injected brains; format: binding; conditions: LPS-treated spleen, 7-day and 30-day post LPS injected brains
[5] = Storage stability of [^3H]CPPC; format: physicochemical; conditions: stored at −20 °C in ethanol; over the first 6 months
Summary of the method: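 Tritiated test compound (80 Ci/mmol; 1 mCi/mL stock) was stored in ethanol at −20 °C. Decomposition was measured at 2, 4 and 6 months.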

[6] = target: TSPO (Rattus norvegicus, UniProt P16257); assay: [^3H]PBR28 autoradiography in intrastriatal LPS rat brain tissues; format: binding
[7] = target: T3, TSPO (Mus musculus, UniProt P50637); assay: [^3H]PBR28 autoradiography in GBM mouse model brain tissue; format: binding
Summary of the method: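 Mice received an intrastriatal injection of 2.5e6 […] cells and were killed 19 days later. Fresh-frozen brain sections were incubated with 3 nM tritiated TSPO radioligand (total binding) and read by phosphor-screen autoradiography. Adjacent sections were immunostained for IBA-1. Tumour was located by anti-luciferase staining.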

[8] = target: T3, TSPO; assay: [^3H]PBR28 autoradiography in i.p. LPS mouse spleen tissues; format: binding
Summary of the method: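 C57bl/6 male mice, 10 weeks old, received LPS 1 mg/kg i.p. in saline for 3 or 4 consecutive days and were killed on day 5 or 6. Spleens were slow-frozen on dry ice and sectioned. Sections were incubated with ascending concentrations of tritiated TSPO radioligand in 100% FBS for 2 h at room temperature, then washed. […] Bmax and Kd came from non-linear regression of phosphor-screen ROI data.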

[9] = system: TSPO; assay: No-Wash Assay with [^3H]PBR28 in LPS-treated spleen and LPS injected brains; format: binding; conditions: LPS-treated spleen, 7-day and 30-day post LPS injected brains
[10] = target: 403 known kinases; assay: scanMAX KINOMEscan profile; format: binding; conditions: 10 μM unlabeled CPPC; number of kinases hit of number tested
Summary of the method: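 Outsourced scanMAX KINOMEscan competition-binding profile of 403 kinases. Unlabeled test compound was tested at 10 μM, and kinases with off-target binding were identified.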

[11] = target: T4, serotonin 5-HT3A receptor (Homo sapiens, UniProt P46098); assay: Eurofins DiscoverX SAFETYscan CNS safety panel
T4 sequence (P46098 24-478): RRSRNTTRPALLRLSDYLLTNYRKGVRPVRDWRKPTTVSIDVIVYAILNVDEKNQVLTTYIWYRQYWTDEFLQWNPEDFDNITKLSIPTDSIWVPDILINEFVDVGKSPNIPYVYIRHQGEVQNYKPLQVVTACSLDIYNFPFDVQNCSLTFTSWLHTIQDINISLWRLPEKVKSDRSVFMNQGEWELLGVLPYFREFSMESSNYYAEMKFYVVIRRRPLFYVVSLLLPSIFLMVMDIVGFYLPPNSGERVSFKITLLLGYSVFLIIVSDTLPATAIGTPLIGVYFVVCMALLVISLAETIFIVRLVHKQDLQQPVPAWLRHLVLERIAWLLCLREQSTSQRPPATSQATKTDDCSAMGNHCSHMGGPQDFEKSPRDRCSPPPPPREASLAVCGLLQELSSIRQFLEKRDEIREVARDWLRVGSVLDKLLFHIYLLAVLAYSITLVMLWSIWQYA

[12] = target: α4β2 nicotinic acetylcholine receptor (Homo sapiens, UniProt P17787+P43681); assay: Eurofins DiscoverX SAFETYscan CNS safety panel
Chain of α4β2 nicotinic acetylcholine receptor (P43681 29-627 limits assumed): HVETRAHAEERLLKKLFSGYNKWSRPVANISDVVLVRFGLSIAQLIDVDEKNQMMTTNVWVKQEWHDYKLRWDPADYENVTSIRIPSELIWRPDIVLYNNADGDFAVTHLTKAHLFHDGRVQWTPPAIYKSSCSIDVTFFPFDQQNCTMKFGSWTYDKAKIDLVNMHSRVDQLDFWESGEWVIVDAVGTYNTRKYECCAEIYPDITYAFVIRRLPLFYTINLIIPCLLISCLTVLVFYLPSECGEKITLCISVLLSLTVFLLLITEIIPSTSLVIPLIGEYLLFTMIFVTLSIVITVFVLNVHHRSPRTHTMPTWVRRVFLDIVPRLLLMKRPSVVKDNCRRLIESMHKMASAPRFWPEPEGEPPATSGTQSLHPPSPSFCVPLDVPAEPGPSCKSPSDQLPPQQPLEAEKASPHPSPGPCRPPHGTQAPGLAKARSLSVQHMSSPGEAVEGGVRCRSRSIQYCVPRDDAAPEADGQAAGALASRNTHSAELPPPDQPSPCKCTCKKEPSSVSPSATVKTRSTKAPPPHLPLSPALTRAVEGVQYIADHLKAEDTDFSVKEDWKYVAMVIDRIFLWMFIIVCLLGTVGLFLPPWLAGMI
Chain of α4β2 nicotinic acetylcholine receptor (P17787 26-502): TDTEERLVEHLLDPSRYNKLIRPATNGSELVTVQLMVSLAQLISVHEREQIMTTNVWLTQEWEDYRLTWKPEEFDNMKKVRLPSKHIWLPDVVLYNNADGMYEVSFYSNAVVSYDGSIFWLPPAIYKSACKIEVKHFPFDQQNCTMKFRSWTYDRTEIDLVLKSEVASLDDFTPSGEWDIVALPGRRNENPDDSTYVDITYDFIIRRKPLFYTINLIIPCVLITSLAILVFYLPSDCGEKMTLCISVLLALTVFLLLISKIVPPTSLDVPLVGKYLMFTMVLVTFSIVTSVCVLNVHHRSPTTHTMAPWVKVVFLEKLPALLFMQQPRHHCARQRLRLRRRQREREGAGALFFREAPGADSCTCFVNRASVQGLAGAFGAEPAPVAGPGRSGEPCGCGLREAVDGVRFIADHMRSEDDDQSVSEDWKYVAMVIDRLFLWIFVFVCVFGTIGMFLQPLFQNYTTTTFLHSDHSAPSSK

[13] = target: NAV 1.5 sodium-gated channel (Homo sapiens, UniProt Q14524); assay: Eurofins DiscoverX SAFETYscan CNS safety panel
Chain of NAV 1.5 sodium-gated channel (Q14524 whole entry): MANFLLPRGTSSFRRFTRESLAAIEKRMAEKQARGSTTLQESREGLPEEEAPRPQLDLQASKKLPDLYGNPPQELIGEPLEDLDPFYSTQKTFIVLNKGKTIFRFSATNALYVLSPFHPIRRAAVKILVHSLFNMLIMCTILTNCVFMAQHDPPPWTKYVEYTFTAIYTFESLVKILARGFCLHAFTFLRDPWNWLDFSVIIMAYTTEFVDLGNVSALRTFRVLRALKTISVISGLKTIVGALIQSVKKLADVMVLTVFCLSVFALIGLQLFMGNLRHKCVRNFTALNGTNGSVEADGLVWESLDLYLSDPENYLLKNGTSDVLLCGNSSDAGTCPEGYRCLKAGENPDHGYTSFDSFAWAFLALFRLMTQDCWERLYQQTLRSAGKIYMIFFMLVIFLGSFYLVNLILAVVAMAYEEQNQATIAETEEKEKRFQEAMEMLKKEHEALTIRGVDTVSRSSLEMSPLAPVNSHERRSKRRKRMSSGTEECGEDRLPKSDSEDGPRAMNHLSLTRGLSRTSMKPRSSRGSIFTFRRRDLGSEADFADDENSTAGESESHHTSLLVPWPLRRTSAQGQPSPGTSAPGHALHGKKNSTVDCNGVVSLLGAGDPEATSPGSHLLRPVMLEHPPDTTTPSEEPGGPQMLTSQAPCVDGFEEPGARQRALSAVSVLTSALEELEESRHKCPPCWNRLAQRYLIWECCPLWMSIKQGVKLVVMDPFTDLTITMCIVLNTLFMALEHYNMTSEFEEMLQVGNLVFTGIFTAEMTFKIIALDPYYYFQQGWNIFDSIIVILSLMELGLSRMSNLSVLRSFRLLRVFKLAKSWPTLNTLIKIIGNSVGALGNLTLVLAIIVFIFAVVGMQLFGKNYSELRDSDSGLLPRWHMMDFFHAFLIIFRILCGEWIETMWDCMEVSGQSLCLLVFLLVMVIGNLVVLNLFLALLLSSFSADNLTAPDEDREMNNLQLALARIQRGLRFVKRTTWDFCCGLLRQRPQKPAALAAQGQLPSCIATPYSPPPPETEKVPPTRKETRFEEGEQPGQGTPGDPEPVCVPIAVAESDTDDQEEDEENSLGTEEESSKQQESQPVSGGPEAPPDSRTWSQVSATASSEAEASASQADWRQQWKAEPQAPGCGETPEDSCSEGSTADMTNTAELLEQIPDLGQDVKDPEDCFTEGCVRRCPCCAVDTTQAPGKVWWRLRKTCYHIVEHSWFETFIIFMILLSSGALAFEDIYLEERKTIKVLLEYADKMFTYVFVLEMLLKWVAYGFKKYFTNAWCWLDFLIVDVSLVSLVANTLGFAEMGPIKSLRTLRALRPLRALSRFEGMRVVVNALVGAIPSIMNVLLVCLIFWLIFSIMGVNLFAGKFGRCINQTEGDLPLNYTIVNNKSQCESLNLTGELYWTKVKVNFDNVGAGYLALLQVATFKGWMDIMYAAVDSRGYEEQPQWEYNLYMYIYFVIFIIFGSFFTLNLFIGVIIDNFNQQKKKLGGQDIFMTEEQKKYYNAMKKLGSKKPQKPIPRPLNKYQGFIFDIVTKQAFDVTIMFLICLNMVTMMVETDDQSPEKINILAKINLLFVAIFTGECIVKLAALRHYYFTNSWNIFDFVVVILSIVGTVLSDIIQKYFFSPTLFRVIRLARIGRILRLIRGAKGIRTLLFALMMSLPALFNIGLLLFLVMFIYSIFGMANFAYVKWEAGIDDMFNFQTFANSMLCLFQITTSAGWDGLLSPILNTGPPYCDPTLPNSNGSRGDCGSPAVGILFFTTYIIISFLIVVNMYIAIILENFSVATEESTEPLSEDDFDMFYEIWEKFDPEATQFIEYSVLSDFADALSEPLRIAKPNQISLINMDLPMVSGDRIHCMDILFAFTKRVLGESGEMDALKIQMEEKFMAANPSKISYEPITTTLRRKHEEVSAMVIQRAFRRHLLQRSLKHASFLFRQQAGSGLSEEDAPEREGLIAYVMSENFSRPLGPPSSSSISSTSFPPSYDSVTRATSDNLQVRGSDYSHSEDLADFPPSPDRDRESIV

[14] = target: insulin receptor (Homo sapiens, UniProt P06213); assay: Eurofins DiscoverX SAFETYscan CNS safety panel
Chain of insulin receptor (P06213 28-1382): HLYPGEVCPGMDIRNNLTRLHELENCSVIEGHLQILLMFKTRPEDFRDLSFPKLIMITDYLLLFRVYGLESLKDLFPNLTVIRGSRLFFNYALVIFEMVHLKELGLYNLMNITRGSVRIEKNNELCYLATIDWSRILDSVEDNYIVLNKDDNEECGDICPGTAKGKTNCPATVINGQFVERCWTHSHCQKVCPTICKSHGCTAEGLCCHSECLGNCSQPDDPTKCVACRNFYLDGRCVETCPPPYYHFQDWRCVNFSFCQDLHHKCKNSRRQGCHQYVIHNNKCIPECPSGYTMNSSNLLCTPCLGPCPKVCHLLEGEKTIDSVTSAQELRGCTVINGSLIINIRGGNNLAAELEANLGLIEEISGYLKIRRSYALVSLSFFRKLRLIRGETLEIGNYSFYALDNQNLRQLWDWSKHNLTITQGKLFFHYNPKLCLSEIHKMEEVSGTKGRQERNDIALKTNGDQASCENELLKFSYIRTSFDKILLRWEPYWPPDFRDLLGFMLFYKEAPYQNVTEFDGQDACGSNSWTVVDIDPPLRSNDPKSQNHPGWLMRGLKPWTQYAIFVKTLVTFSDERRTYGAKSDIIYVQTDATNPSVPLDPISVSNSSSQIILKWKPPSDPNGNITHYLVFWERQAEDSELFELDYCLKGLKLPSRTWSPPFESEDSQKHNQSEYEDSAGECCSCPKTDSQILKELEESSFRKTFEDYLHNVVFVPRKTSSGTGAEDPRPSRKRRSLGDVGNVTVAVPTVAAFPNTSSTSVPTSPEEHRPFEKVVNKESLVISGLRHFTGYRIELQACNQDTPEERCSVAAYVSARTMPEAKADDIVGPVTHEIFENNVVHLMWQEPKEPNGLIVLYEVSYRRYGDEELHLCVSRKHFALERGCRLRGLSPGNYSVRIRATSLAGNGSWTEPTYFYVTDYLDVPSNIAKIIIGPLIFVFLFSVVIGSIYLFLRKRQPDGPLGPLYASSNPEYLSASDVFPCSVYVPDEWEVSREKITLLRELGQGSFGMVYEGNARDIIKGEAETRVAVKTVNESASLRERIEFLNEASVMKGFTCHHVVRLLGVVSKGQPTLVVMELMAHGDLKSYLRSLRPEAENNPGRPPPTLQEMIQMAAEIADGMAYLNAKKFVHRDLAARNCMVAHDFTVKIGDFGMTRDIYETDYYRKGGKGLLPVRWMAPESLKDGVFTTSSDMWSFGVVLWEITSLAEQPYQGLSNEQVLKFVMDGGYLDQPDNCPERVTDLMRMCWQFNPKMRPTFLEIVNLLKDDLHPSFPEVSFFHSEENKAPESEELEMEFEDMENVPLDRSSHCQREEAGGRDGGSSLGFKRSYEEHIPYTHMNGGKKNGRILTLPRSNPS

[15] = target: Tyrosine protein kinase LCK (Homo sapiens, UniProt P06239); assay: Eurofins DiscoverX SAFETYscan CNS safety panel
Chain of Tyrosine protein kinase LCK (P06239 whole entry): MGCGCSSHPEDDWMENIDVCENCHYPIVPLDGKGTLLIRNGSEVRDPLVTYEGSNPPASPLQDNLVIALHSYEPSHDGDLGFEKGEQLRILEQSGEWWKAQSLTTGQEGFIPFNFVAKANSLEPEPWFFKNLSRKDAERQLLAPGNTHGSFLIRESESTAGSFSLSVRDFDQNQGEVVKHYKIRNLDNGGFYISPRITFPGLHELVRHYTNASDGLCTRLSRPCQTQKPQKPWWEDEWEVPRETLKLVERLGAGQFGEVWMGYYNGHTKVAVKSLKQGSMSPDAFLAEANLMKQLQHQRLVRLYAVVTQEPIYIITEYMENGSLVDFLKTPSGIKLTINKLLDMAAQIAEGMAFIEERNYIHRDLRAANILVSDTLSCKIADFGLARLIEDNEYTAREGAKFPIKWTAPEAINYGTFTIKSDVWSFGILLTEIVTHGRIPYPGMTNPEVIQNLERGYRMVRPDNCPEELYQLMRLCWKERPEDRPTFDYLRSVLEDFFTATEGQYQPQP

[16] = target: vascular endothelial growth factor receptor 2 (Homo sapiens, UniProt P35968); assay: Eurofins DiscoverX SAFETYscan CNS safety panel
[17] = system: CSF-1R; conditions: [^11C]CPPC autoradiography in AD tissues; cited from earlier work
[18] = system: Kit; conditions: cited from earlier work
[19] = system: Axl; conditions: cited from earlier work
[20] = system: TrkA; conditions: cited from earlier work
[21] = system: Flt-3; conditions: cited from earlier work
[22] = system: IRKβ; conditions: cited from earlier work
[23] = system: c-kit; conditions: cited from earlier work
[24] = oral administration; non-human primates; cited from earlier work
[25] = system: CSF-1R; conditions: cited from earlier work
[26] = 7-day post-LPS injection rat brain, [^3H]CPPC 3.5 nM, mean ± sd
[27] = ipsilateral hemisphere of 30-day LPS rat brain, [^3H]CPPC 3 nM
[28] = [^3H]CPPC saturation in i.p. LPS mouse spleen
[29] = rats sacrificed 30-days post-surgery
[30] = [^3H]PBR28 saturation in i.p. LPS mouse spleen

With [3H]C([3H])([3H])N1CCN(c2ccc(NC(=O)c3ccc(C#N)o3)c(N3CCCCC3)c2)CC1 [[^3H]CPPC, [^3H] 5-cyano-N-(4-(4-methylpiperazin-1-yl)-2-(piperidin-1-yl)phenyl)furan-2-carboxamide] the “[^3H]CPPC binding, contralateral hemisphere” value [1, 26] was 17.9 ± 1.1 nCi/mg, the “[^3H]CPPC binding, ipsilateral hemisphere” value [1, 26] was 18.9 ± 1.7 nCi/mg and the “saturability of [^3H]CPPC binding” value ([1]; 30-day LPS rat brain sections, radioligand concentration up to 40 nM) was “failed to saturate”. For the same compound, the “total binding of [^3H]CPPC” value [1, 27] was 15 nCi/mg, the “specific signal of [^3H]CPPC” value [2] was ~ 60% and the Bmax [3, 28] was 1339 fmol/mg tissue. The “baseline radioligand binding of [^3H]CPPC” value ([3]; i.p. LPS mouse spleen, [^3H]CPPC 3 nM) was 100 nCi/mg, the “specific binding under No-Wash Assay conditions” value [4] was “lack of specific binding” and the rate of decomposition [5] was “less than 3%”.

With COc1ccccc1CN(C(C)=O)c1cnccc1Oc1ccccc1 [[^3H]PBR28] the Bmax ([6]; [^3H]PBR28 saturation, ipsilateral hemisphere of 30-day LPS rat brain) was 620.7 fmol/mg, the “[^3H]PBR28 specific binding, contralateral hemisphere” value ([6]; rats sacrificed 7-days post-surgery) was 29.0 ± 3.1 nCi/mg and the “[^3H]PBR28 specific binding, ipsilateral hemisphere” value ([6]; rats sacrificed 7-days post-surgery, mean ± sd) was 83.5 ± 48.9 nCi/mg. The “[^3H]PBR28 specific binding, contralateral hemisphere” value [6, 29] was 14.0 ± 2.36 nCi/mg, the “[^3H]PBR28 specific binding, ipsilateral hemisphere” value [6, 29] was 36.2 ± 4.07 nCi/mg and the “[^3H]PBR28 binding density” value ([7]; areas of decreased immunostaining for inflammatory cells) was 620 MDC/mm^2. The “relative target density ([^3H]PBR28 specific signal)” value ([7]; region of the tumor and immediately proximal areas) was 250500 MDC/mm^2, the Bmax [8, 30] was 14771 fmol/mg tissue and the Kd [8, 30] was 0.0024 µM. The specific binding ([8]; defined using unlabeled 10 μM FEPPA, i.p. LPS mouse spleen) was 99 ± 0.03% and the “specific binding under No-Wash Assay conditions” value [9] was > 60%.

With CN1CCN(c2ccc(NC(=O)c3ccc(C#N)o3)c(N3CCCCC3)c2)CC1 [CPPC, 5-cyano-N-(4-(4-methylpiperazin-1-yl)-2-(piperidin-1-yl)phenyl)furan-2-carboxamide] the “displacement of [^3H]CPPC binding” value ([1]; 10 μM unlabeled CPPC, LPS rodent brain tissue) was “up to 50%”, the “% inhibition of [^3H]CPPC binding (signal-to-noise)” value ([1]; 7-day post-LPS rat brain, 10 μM unlabeled CPPC, [^3H]CPPC 3.5 nM) was 49.9 ± 2.9% and the “inhibition of [^3H]CPPC binding” value [1, 27] was 60%. The IC50 [3] was 0.0094 µM, the “hillslope (nH)” value ([3]; CPPC concentration curve vs [^3H]CPPC in i.p. LPS spleen) was 0.46 and the “inhibition of [^3H]CPPC binding” value ([3]; i.p. LPS mouse spleen (n = 6), 10 μM competitor, [^3H]CPPC 3 nM) was 85% and > 80%. For the same compound, the “kinase targets with off-target binding” value [10] was 204 of 403, the IC50 [11] was 5.86 µM and the IC50 [12] was 4.88 µM. It also gave an IC50 [13] of 6.51 µM, an IC50 [14] of 0.07 µM and an IC50 [15] of 0.022 µM. The IC50 [16] was 0.074 µM, the “ratio of total baseline binding to the inhibited condition” value [17] was 1.7–2.7 and the “concentration of off-target binding” value [18] was “less than 0.1 μM”. The “concentration of off-target binding” value [19] was “less than 0.1 μM”, the “concentration of off-target binding” value [20] was “less than 0.1 μM” and the “concentration of off-target binding” value [21] was “less than 0.1 μM”. The “concentration of off-target binding” value [22] was “less than 0.1 μM”.

For CN1CCN(c2ccc(NC(=O)c3ccc(C#N)o3)c(N3CCCCC3)c2)CC1 [[^3H]CPPC, [^3H] 5-cyano-N-(4-(4-methylpiperazin-1-yl)-2-(piperidin-1-yl)phenyl)furan-2-carboxamide], the Kd [3, 28] was 0.0043 µM.

For FC(F)(F)c1ccc(CNc2ccc(Cc3c[nH]c4ncc(Cl)cc34)cn2)cn1 [PLX3397, 5-((5-chloro-1H-pyrrolo[2,3-b]pyridin-3-yl)methyl)-N-((6-(trifluoromethyl)pyridin-3-yl)methyl)pyridin-2-amine], the “inhibition of [^3H]CPPC binding” value [1, 27] is given as 15%, the affinity for c-kit [23] is given as 20 nM and the “presence in cerebrospinal fluid” value [24] is given as “observed in cerebrospinal fluid, albeit at low concentrations”. For the same compound, the “affinity for CSF-1R” value [25] was 10 nM.
